Values after ≈ are worked out from the molar mass of the structure shown. Active and inactive are the calls of the source. The calls are words filed in the database; no cut-off is given here.
How the values were obtained:
Cathepsin K = molecular target: T1, Cathepsin K (Homo sapiens, UniProt P43235); test: Inhibition of human recombinant cathepsin K by fluorometric assay
T1 sequence (P43235 whole entry): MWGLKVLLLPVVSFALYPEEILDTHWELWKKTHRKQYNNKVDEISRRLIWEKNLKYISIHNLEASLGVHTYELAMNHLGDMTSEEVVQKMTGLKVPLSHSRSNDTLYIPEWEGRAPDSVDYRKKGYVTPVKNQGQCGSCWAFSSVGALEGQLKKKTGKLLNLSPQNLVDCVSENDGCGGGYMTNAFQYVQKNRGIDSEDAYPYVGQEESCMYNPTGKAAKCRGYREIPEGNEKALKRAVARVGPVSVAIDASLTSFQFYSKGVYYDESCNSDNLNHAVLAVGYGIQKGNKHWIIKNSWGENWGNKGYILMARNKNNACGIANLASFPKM
How it was run: (§1)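 Fluorometric inhibition assay with recombinant human enzymes. Cat K and Cat L used Z-Phe-Arg-AMC as substrate. Cat S used L-Leu-Leu-Arg-AMC as substrate. Values reported as IC50.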

Cathepsin S = Cathepsin S (Homo sapiens, UniProt P25774); test: Inhibition of human recombinant cathepsin S by fluorometric assay; how it was run: as §1
Chain of Cathepsin S (P25774 whole entry): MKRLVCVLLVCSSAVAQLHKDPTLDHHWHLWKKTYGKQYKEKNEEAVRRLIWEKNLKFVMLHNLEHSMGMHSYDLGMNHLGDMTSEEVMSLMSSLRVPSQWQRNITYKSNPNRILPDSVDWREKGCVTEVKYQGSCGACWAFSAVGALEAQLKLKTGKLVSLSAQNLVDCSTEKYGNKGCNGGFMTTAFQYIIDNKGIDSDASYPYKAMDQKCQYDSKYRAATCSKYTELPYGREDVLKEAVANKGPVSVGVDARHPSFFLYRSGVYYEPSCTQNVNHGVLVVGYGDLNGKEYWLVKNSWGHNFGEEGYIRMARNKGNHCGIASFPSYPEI

Procathepsin L = Procathepsin L (Homo sapiens, UniProt P07711); test: Inhibition of human recombinant cathepsin L by fluorometric assay; how it was run: as §1
Chain of Procathepsin L (P07711 whole entry): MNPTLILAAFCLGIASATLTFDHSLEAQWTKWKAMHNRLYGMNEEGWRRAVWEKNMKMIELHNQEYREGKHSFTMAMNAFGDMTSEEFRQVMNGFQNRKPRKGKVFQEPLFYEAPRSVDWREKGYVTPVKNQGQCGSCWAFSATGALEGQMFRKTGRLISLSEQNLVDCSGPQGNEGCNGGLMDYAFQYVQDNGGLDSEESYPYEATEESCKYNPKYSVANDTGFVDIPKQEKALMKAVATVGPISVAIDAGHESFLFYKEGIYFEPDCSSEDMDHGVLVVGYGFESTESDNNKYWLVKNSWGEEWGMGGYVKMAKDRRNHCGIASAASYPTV

Homo sapiens = organism: Homo sapiens; test: Selectivity for human recombinant cathepsin S over human recombinant cathepsin L
[1] = Aqueous solubility at pH 6.8; type: physicochemical
How it was run: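 Thermodynamic solubility, measured at pH 6.8 and 25 °C.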

[2] = Half life in Sprague-Dawley rat at 1 mg/kg, iv; type: ADME, organism-based; set-up: dose 1 mg/kg, route intravenous; details: in vivo
How it was run: (§2)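 Male Sprague-Dawley rats, cassette dosing. Single iv dose of 1 mg/kg and po dose of 3 mg/kg. Clearance and half-life taken from iv data. Bioavailability and po AUC derived from both routes, with AUC dose-normalized to 1 mg/kg. Values are means of n = 3, with n = 2 for some iv groups.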

[3] = molecular target: Cathepsin S (Mus musculus) (UniProt O70370); test: Inhibition of cathepsin S in mouse A20 cells assessed as invariant chain degradation at 1 uM; type: cell-based
How it was run: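 Mouse A20 cells treated at 1 µM. Cellular cathepsin S activity read out as degradation of invariant chain (Ii).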

[4] = Clearance in Sprague-Dawley rat at 1 mg/kg, iv and 3 mg/kg, po; type: ADME, organism-based; details: in vivo; how it was run: as §2
[5] = Bioavailability in Sprague-Dawley rat at 1 mg/kg, iv and 3 mg/kg, po; type: ADME, organism-based; details: in vivo; how it was run: as §2
[6] = Clearance in Sprague-Dawley rat at 1 mg/kg, iv; type: ADME, organism-based; set-up: dose 1 mg/kg, route intravenous; details: in vivo; how it was run: as §2
Rattus norvegicus = test: Bioavailability in Sprague-Dawley rat at 1 mg/kg, iv; type: ADME, organism-based; details: in vivo; how it was run: as §2

SMILES | IC50 (Cathepsin K) | IC50 (Cathepsin S) | IC50 (Procathepsin L) | other results
CN1CCC(CCOc2cc(NCC3CCC4(CC3)CC4)nc(C#N)n2)CC1 | 240 nM | 22 nM | 870 nM | –
N#Cc1ncc(C(=O)NCCc2ccccc2)c(NCC2CCC(F)(F)CC2)n1 | 130 nM | 22 nM | > 3000 nM | –
N#Cc1ncc(C(=O)N[C@H](Cc2ccccn2)CN2CCCC2)c(NCC2CCC3(CC2)CC3)n1 | – | 4 nM | 480 nM | –
N#Cc1ncc(C(=O)NCCc2ccccc2)c(OCC2CCCCC2)n1 | 9 nM | 14 nM | 780 nM | –
CNC(=O)c1c(NCC2CCC3(CC2)CC3)nc(C#N)nc1OCCC1CCN(C)CC1 | – | 2 nM | 120 nM | –
CN(CC1CCCCC1)c1nc(C#N)ncc1C(=O)NCCc1ccccc1 | 36 nM | 32 nM | 2000 nM | –
CN1CCC(CCOc2nc(C#N)nc(NCC3CCC4(CC3)CC4)c2C(=O)NCCc2ccccc2)CC1 | – | < 1 nM | 10 nM | –
N#Cc1ncc(C(=O)NCCc2ccccc2)c(NCC2CCCCC2)n1 | 15 nM | 22 nM | > 2000 nM | –
COc1cc(NC(=O)c2cnc(C#N)nc2NCC2CCC3(CC2)CC3)c(-c2ccccc2)cc1OC | > 1000 nM | 24 nM | > 3000 nM | –

Second part, led by results:

IC50 (Cathepsin K) | IC50 (Cathepsin S) | IC50 (Procathepsin L) | SMILES | other results
– | 7 nM | 510 nM | CN1CCC(NC(=O)c2cnc(C#N)nc2NCC2CCC3(CC2)CC3)(c2ccccc2)CC1 | Selectivity ratio (Homo sapiens): > 100
10 nM | 130 nM | 1100 nM | N#Cc1ncc(C(=O)NCCc2ccccc2)c(NC2CCCCC2)n1 | –
> 3000 nM | 15 nM | > 3000 nM | N#Cc1ncc(C(=O)NCCc2ccccc2)c(NCC2CCC3(CC2)CC3)n1 | –
– | < 1 nM | 64 nM | CN1CCC(COc2nc(C#N)nc(NCC3CCC4(CC3)CC4)c2C(=O)NCc2ccccc2)CC1 | –
– | 21 nM | 840 nM | C[C@@](Cc1ccccc1)(CN1CCCC1)NC(=O)c1cnc(C#N)nc1NCC1CCC2(CC1)CC2 | –
> 3000 nM | 93 nM | > 3000 nM | CC1(C)CCC(CNc2nc(C#N)ncc2C(=O)NCCc2ccccc2)CC1 | –
44 nM | < 1 nM | 150 nM | N#Cc1ncc(C(=O)N[C@H](Cc2ccccc2)CN2CCCC2)c(NCC2CCC3(CC2)CC3)n1 | solubility [1]: 27 µg/mL (≈ 57.1 µM); half-life [2]: 5.7 h; Activity [3]: Active; Selectivity ratio (Homo sapiens): > 100; clearance [4]: 16.7 mL/min/kg; bioavailability [5]: 42%
– | < 1 nM | 270 nM | CN1CCC(CCOc2nc(C#N)nc(NCC3CCC4(CC3)CC4)c2C(=O)NCc2ccccc2)CC1 | –
140 nM | 2 nM | 180 nM | CN1CCC(Cc2ccccc2)(NC(=O)c2cnc(C#N)nc2NCC2CCC3(CC2)CC3)CC1 | Selectivity ratio (Homo sapiens): > 100
170 nM | 6 nM | 700 nM | CN1CCC(CNC(=O)c2cnc(C#N)nc2NCC2CCC3(CC2)CC3)(c2ccccc2)CC1 | solubility [1]: 89 µg/mL (≈ 188 µM); half-life [2]: 3.3 h; Activity [3]: Active; Selectivity ratio (Homo sapiens): > 100; clearance [6]: 173 mL/min/kg; F (Rattus norvegicus): 100%
– | 3 nM | 840 nM | CN1CCC(Oc2ccc(NC(=O)c3cnc(C#N)nc3NCC3CCC4(CC3)CC4)c(-c3ccccc3)c2)CC1 | solubility [1]: 2 µg/mL (≈ 3.63 µM); half-life [2]: > 8 h; Activity [3]: Active; clearance [4]: 13.3 mL/min/kg; bioavailability [5]: 66%
100 nM | 2 nM | 280 nM | CN1CCC(CCOc2nc(C#N)nc(NCC3CCC4(CC3)CC4)c2Br)CC1 | solubility [1]: 11 µg/mL (≈ 23.8 µM); half-life [2]: 4.6 h; clearance [4]: 85 mL/min/kg; bioavailability [5]: 100%
– | 1 nM | 100 nM | CN1CCC(Oc2nc(C#N)nc(NCC3CCC4(CC3)CC4)c2C(=O)NCc2ccccc2)CC1 | –
200 nM | 23 nM | 1500 nM | N#Cc1ncc(C(=O)N[C@@H](Cc2ccccc2)CN2CCCC2)c(NCC2CCC3(CC2)CC3)n1 | –
